Measured values as given in ChEMBL document CHEMBL1147937, “Kinesin spindle protein (KSP) inhibitors. Part V: discovery of 2-propylamino-2,4-diaryl-2,5-dihydropyrroles as potent, water-soluble KSP inhibitors, and modulation of their basicity by beta-fluorination to overcome cellular efflux by P-glycoprotein” (Bioorg Med Chem Lett, 2007).

Tests used:
[1] = target: T1, Kinesin-like protein KIF11 (Homo sapiens, UniProt P52732); assay: Inhibition of KSP
T1 sequence (P52732 whole entry): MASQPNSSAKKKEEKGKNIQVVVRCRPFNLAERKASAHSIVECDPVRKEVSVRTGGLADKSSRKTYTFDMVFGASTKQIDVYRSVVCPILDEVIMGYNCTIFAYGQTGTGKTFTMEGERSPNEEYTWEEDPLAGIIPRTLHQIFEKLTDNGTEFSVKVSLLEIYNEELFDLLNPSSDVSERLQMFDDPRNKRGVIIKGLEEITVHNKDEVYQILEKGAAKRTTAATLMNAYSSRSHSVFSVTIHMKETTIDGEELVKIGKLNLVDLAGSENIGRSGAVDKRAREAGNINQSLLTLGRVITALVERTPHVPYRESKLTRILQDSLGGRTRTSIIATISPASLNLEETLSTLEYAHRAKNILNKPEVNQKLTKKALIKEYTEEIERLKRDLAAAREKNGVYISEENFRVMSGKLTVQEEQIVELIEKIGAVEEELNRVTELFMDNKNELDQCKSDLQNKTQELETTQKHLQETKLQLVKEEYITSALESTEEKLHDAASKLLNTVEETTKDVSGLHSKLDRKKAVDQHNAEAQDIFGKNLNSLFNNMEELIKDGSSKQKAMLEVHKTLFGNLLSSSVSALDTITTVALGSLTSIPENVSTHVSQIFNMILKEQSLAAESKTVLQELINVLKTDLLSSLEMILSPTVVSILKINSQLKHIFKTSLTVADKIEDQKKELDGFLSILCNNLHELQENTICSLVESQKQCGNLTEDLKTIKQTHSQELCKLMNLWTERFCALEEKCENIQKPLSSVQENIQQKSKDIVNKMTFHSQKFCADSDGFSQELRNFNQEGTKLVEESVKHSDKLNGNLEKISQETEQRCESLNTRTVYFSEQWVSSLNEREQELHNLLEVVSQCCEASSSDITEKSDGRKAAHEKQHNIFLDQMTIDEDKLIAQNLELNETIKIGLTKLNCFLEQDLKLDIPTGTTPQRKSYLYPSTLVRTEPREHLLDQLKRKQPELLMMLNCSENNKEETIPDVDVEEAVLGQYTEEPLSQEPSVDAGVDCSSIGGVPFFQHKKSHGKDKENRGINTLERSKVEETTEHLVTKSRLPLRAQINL

[2] = Partition coefficient, log P of the compound; format: physicochemical; settings: octanol/water
[3] = Dissociation constant, pKa of the compound; format: physicochemical
Method in brief: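 Ionization constant measured with an automated pKa titrator; the value is the average of n = 3 determinations.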

[4] = Ratio of IC50 for human KBV1 cells to human KB31 cells after 16 hrs; format: cell-based; settings: KBV1 cells and KB31 cells, read-out: Ratio IC50
Method in brief: (§1)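 IC50 for induction of G2/M (mitotic) block was determined in two human epidermoid carcinoma lines: parental KB-3-1, which lacks Pgp, and KB-V-1. KB-V-1 was derived by culturing KB-3-1 with vinblastine and highly overexpresses Pgp. The MDR ratio is the quotient of the KB-V-1 IC50 over the KB-3-1 IC50.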

MDR1 [5] = assay: Efflux ratio of permeability from basolateral to apical over apical to basolateral side of the […] cell transfected with MDR1 by monolayer transport assay; format: ADME, cell-based; settings: LLC-PK1
Method in brief: (§2)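 Monolayer transport assay in LLC-PK1 cells transfected with the human MDR1 gene. The efflux ratio is basolateral-to-apical over apical-to-basolateral transport. Passive permeability is reported in 10^-6 cm/s.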

[6] = target: Voltage-gated inwardly rectifying potassium channel KCNH2 (Homo sapiens, UniProt Q12809); assay: Inhibition of hERG expressed in CHO cells by cell voltage clamp assay; format: toxicity, cell-based
MDR1 [7] = assay: Permeability across LLCPK1 cells expressing MDR1 gene; format: ADME, cell-based; settings: human, LLC-PK1; read-out: permeability; method in brief: as §2
[8] = target: T1, Kinesin-like protein KIF11; assay: Inhibition of KSP in KBV1 cells overexpressing Pgp; format: cell-based; method in brief: as §1
[9] = Solubility in 0.1 M citrate at pH 4.0; format: physicochemical; settings: 0.1 M citrate buffer
Method in brief: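 Aqueous solubility measured on the free-base form in 0.1 M citrate, with an initial pH of 4.0.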

[10] = target: T1, Kinesin-like protein KIF11; assay: Inhibition of KSP in KB31 cells; format: cell-based; method in brief: as §1

Chain of Voltage-gated inwardly rectifying potassium channel KCNH2 (Q12809 whole entry): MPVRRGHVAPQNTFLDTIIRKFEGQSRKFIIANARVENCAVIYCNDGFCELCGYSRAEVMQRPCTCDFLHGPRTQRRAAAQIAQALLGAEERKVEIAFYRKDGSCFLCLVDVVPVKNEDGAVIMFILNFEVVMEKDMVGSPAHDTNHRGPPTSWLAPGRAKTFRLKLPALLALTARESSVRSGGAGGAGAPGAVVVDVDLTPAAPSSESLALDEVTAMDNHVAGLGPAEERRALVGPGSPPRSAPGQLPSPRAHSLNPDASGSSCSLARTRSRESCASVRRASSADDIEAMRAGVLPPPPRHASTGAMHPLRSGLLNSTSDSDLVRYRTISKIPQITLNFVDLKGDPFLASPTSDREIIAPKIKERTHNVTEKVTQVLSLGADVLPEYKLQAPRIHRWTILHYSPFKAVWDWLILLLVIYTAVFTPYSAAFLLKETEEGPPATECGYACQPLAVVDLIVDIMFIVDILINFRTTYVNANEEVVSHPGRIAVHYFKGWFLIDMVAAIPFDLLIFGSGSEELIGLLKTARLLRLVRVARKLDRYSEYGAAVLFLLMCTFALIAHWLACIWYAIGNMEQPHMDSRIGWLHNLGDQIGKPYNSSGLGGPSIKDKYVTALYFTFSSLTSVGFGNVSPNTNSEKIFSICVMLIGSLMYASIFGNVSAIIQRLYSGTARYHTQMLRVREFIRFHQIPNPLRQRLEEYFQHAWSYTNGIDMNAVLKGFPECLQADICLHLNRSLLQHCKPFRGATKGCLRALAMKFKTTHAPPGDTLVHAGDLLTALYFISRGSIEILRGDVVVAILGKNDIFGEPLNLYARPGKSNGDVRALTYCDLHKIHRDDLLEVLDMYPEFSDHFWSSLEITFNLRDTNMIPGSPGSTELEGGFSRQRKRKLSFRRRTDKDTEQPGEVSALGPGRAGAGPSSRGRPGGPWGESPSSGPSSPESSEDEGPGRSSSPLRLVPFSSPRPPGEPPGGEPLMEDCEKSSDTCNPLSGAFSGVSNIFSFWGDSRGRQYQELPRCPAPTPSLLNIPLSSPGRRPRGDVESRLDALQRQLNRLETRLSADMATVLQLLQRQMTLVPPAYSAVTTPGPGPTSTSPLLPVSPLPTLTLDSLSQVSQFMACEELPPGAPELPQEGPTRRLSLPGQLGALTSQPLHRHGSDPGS

Compound	IC50 [1] [nM]	logP [2]	pKa [3]	selectivity ratio at 16 h [4]	efflux ratio (MDR1 [5])	IC50 [6] [µM]	Papp (MDR1 [7]) [×10⁻⁶ cm/s]	IC50 [8] [µM]	solubility [9] [mg/mL]	IC50 [10] [nM]
CCNCCC[C@@]1(c2ccccc2)C=C(c2cc(F)ccc2F)CN1C(=O)N(C)C	10.2	1.6	10.7	> 135						
CN(C)C(=O)N1CC(c2cc(F)ccc2F)=C[C@@]1(CCCN)c1ccccc1	2.2	1.1	10.3	1200	18.5	7.1	4	28	> 12	
CN(C)C(=O)N1CC(c2cc(F)ccc2F)=C[C@@]1(CCCNCC(F)F)c1ccccc1	12.1	3.4	7	3						
CN(C)C(=O)N1CC(c2cc(F)ccc2F)=C[C@@]1(CCCNCC(F)(F)F)c1ccccc1	110	> 3.2	5.2	1						
CN(C)C(=O)N1N=C(c2cc(F)ccc2F)C[C@@]1(CCCN)c1ccccc1			10.3	490		19.3			> 12	
CN(C)C(=O)N1CC(c2cc(F)ccc2F)=C[C@@]1(CC[C@H](N)C(F)F)c1ccccc1	5.2	3.2		5	2.5	15.9	38	0.123	> 10	24
CN(C)C(=O)N1CC(c2cc(F)ccc2F)=C[C@@]1(CCCNCCF)c1ccccc1	10.2	2.6	8.8	32						
